Test results as given in ChEMBL document CHEMBL1152128, “Catalytic site-selective synthesis and evaluation of a series of erythromycin analogs” (2008).
Values after ≈ are worked out from the molar mass of the structure shown.

Columns and labels:
Staphylococcus aureus = experiment: Antibacterial activity against Staphylococcus aureus ATCC 29213; type: functional
Outline: (§1)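 Broth microdilution MIC in Mueller Hinton II broth, 384-well format, quadruplicate wells. The compound is serially diluted two-fold from DMSO stocks, with final concentrations half of 64 to 0.0625 µg/mL. The inoculum is a 0.5 McFarland culture diluted 100-fold, mixed 1:1 with compound to 20 µL per well. Plates are incubated 24 h at 35 °C. MIC is the lowest concentration with no visible growth; OD620 is also read.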

Enterococcus faecalis = experiment: Antibacterial activity against Enterococcus faecalis ATCC 29212; type: functional; outline: as §1

SMILES | MIC (Staphylococcus aureus) | MIC (Enterococcus faecalis)
CCCCCCCC(=O)O[C@H]1[C@H](O[C@@H]2[C@@H](C)[C@H](O[C@H]3C[C@@](C)(OC)[C@@H](OP(=O)(Oc4ccccc4)Oc4ccccc4)[C@H](C)O3)[C@@H](C)C(=O)O[C@H](CC)[C@](C)(O)[C@H](OC(=O)CCCCCCC)[C@@H](C)C(=O)[C@H](C)C[C@]2(C)O)O[C@H](C)C[C@@H]1N(C)C | > 32 µg/mL | > 32 µg/mL
C=CCCC(=O)O[C@H]1[C@H](O[C@@H]2[C@@H](C)[C@H](O[C@H]3C[C@@](C)(OC)[C@@H](OP(=O)(Oc4ccccc4)Oc4ccccc4)[C@H](C)O3)[C@@H](C)C(=O)O[C@H](CC)[C@](C)(O)[C@H](OC(=O)CCC=C)[C@@H](C)C(=O)[C@H](C)C[C@]2(C)O)O[C@H](C)C[C@@H]1N(C)C | > 32 µg/mL | > 32 µg/mL
CC[C@H]1OC(=O)[C@H](C)[C@@H](O[C@H]2C[C@@](C)(OC)[C@@H](O)[C@H](C)O2)[C@H](C)[C@@H](O[C@@H]2O[C@H](C)C[C@H](N(C)C)[C@H]2O)[C@@](C)(O)C[C@@H](C)C(=O)[C@H](C)[C@@H](OC(=O)CCNC(=O)OC(C)(C)C)[C@@]1(C)O | 32 µg/mL (≈ 35.4 µM) | > 32 µg/mL
CCC(=O)O[C@H]1[C@H](O[C@@H]2[C@@H](C)[C@H](O[C@H]3C[C@@](C)(OC)[C@@H](OP(=O)(Oc4ccccc4)Oc4ccccc4)[C@H](C)O3)[C@@H](C)C(=O)O[C@H](CC)[C@](C)(O)[C@H](OC(=O)CC)[C@@H](C)C(=O)[C@H](C)C[C@]2(C)O)O[C@H](C)C[C@@H]1N(C)C | > 32 µg/mL | > 32 µg/mL
C=CCCC(=O)O[C@H]1[C@H](O[C@@H]2[C@@H](C)[C@H](O[C@H]3C[C@@](C)(OC)[C@@H](O)[C@H](C)O3)[C@@H](C)C(=O)O[C@H](CC)[C@](C)(O)[C@H](OC(=O)CCC=C)[C@@H](C)C(=O)[C@H](C)C[C@]2(C)O)O[C@H](C)C[C@@H]1N(C)C | 32 µg/mL (≈ 35.6 µM) | > 32 µg/mL
CC[C@H]1OC(=O)[C@H](C)[C@@H](O[C@H]2C[C@@](C)(OC)[C@@H](O)[C@H](C)O2)[C@H](C)[C@@H](O[C@@H]2O[C@H](C)C[C@H](N(C)C)[C@H]2O)[C@](C)(O)C[C@@H](C)C(=O)[C@H](C)[C@@H](O)[C@]1(C)O [ERYTHROMYCIN] | 1 µg/mL (≈ 1.36 µM) | 2 µg/mL (≈ 2.73 µM)
CC[C@H]1OC(=O)[C@H](C)[C@@H](O[C@H]2C[C@@](C)(OC)[C@@H](O)[C@H](C)O2)[C@H](C)[C@@H](O[C@@H]2O[C@H](C)C[C@H](N(C)C)[C@H]2OC(=O)CCNC(=O)OC(C)(C)C)[C@@](C)(O)C[C@@H](C)C(=O)[C@H](C)[C@@H](OC(=O)CCNC(=O)OC(C)(C)C)[C@@]1(C)O | > 32 µg/mL | > 32 µg/mL
CCC(=O)O[C@H]1[C@H](O[C@@H]2[C@@H](C)[C@H](O[C@H]3C[C@@](C)(OC)[C@@H](O)[C@H](C)O3)[C@@H](C)C(=O)O[C@H](CC)[C@](C)(O)[C@H](OC(=O)CC)[C@@H](C)C(=O)[C@H](C)C[C@]2(C)O)O[C@H](C)C[C@@H]1N(C)C | 32 µg/mL (≈ 37.8 µM) | 32 µg/mL (≈ 37.8 µM)
CC[C@H]1OC(=O)[C@H](C)[C@@H](O[C@H]2C[C@@](C)(OC)[C@@H](OP(=O)(Oc3ccccc3)Oc3ccccc3)[C@H](C)O2)[C@H](C)[C@@H](O[C@@H]2O[C@H](C)C[C@H](N(C)C)[C@H]2OC(C)=O)[C@@](C)(O)C[C@@H](C)C(=O)[C@H](C)[C@@H](OC(=O)CCNC(=O)OC(C)(C)C)[C@@]1(C)O | > 32 µg/mL | > 32 µg/mL
C=CCCC(=O)O[C@@H]1[C@@H](C)C(=O)[C@H](C)C[C@](C)(O)[C@H](O[C@@H]2O[C@H](C)C[C@H](N(C)C)[C@H]2O)[C@@H](C)[C@H](O[C@H]2C[C@@](C)(OC)[C@@H](O)[C@H](C)O2)[C@@H](C)C(=O)O[C@H](CC)[C@]1(C)O | 16 µg/mL (≈ 19.6 µM) | 32 µg/mL (≈ 39.2 µM)
CCC(=O)O[C@@H]1[C@@H](C)C(=O)[C@H](C)C[C@](C)(O)[C@H](O[C@@H]2O[C@H](C)C[C@H](N(C)C)[C@H]2O)[C@@H](C)[C@H](O[C@H]2C[C@@](C)(OC)[C@@H](O)[C@H](C)O2)[C@@H](C)C(=O)O[C@H](CC)[C@]1(C)O | 16 µg/mL (≈ 20.3 µM) | 32 µg/mL (≈ 40.5 µM)
CCCCCCCC(=O)O[C@H]1[C@H](O[C@@H]2[C@@H](C)[C@H](O[C@H]3C[C@@](C)(OC)[C@@H](O)[C@H](C)O3)[C@@H](C)C(=O)O[C@H](CC)[C@](C)(O)[C@H](OC(=O)CCCCCCC)[C@@H](C)C(=O)[C@H](C)C[C@]2(C)O)O[C@H](C)C[C@@H]1N(C)C | > 32 µg/mL | > 32 µg/mL
CCCCCCCC(=O)O[C@@H]1[C@@H](C)C(=O)[C@H](C)C[C@](C)(O)[C@H](O[C@@H]2O[C@H](C)C[C@H](N(C)C)[C@H]2O)[C@@H](C)[C@H](O[C@H]2C[C@@](C)(OC)[C@@H](O)[C@H](C)O2)[C@@H](C)C(=O)O[C@H](CC)[C@]1(C)O | 32 µg/mL (≈ 37.2 µM) | 32 µg/mL (≈ 37.2 µM)
CC[C@H]1OC(=O)[C@H](C)[C@@H](O[C@H]2C[C@@](C)(OC)[C@@H](O)[C@H](C)O2)[C@H](C)[C@@H](O[C@@H]2O[C@H](C)C[C@H](N(C)C)[C@H]2OC(C)=O)[C@@](C)(O)C[C@@H](C)C(=O)[C@H](C)[C@@H](OC(=O)CCNC(=O)OC(C)(C)C)[C@@]1(C)O | 32 µg/mL (≈ 33.8 µM) | > 32 µg/mL
CCCCCCCC(=O)O[C@@H]1[C@@H](C)C(=O)[C@H](C)C[C@](C)(O)[C@H](O[C@@H]2O[C@H](C)C[C@H](N(C)C)[C@H]2O)[C@@H](C)[C@H](O[C@H]2C[C@@](C)(OC)[C@@H](OC(=O)CCCCCCC)[C@H](C)O2)[C@@H](C)C(=O)O[C@H](CC)[C@]1(C)O | > 32 µg/mL | > 32 µg/mL
